The target of data set [1] is T1, Butyrophilin subfamily 3 member A1 (Homo sapiens, UniProt O00481). Kind of data set: Binding affinity to BTN3A1 in human PBMC assessed as stimulation of Vgamma9 Vdelta2 T cells at 100 nM incubated for 3 days and measured after 11 days post compound removal by flow cytometry. The method, boiled down: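 Human PBMC exposed to compound at 100 nM for 3 days, then left to proliferate 11 days before counting Vγ9Vδ2 T cells. […] Negative control was cells with interleukin 2 and no compound. Data from 3 independent experiments.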
Target sequence in this assay (O00481 30-513 limits assumed): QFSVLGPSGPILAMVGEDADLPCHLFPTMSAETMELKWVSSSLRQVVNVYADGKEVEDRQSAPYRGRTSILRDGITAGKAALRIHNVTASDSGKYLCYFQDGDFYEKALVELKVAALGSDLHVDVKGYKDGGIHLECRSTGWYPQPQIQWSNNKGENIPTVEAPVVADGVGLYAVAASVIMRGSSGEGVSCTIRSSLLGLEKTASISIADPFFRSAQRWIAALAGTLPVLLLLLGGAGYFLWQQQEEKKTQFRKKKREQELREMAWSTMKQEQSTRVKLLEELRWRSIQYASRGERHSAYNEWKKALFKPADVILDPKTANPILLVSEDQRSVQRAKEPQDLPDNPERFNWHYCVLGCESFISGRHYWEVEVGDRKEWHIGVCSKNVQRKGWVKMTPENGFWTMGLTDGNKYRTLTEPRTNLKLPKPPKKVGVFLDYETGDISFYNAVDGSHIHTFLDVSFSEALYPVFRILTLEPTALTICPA
For orientation: A flow cytometer gives signals particle by particle.

In another data set the test system is K562. Briefly: Cytotoxicity in human K562 cells assessed as reduction in cell viability incubated for 72 hrs by cell-QB reagent based assay. The conditions noted are these: K562, 72 h. The essentials:
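K562 cells seeded at 0.5 × 10⁴ per well in RPMI and exposed to a range of compound concentrations, up to 100 µM, for 72 h. Cell-QB reagent was added for the final 2 h and read by fluorescence. Viability was expressed as % of untreated cells after subtracting a media-only blank. Three independent experiments.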

Data set [2] concerns the target T1, Butyrophilin subfamily 3 member A1. Kind of data set: Binding affinity to BTN3A1 in human Vgamma9 Vdelta2 T cells mixed with human K562 cells pretreated with compound for 4 hrs assessed as INF-gamma production measured after 20 hrs by ELISA. The method, boiled down:
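K562 target cells loaded with compound for 4 h, then washed. They were co-cultured with Vγ9Vδ2 T cells purified by negative selection, at 3:1 effector:target. After 20 h, supernatant interferon γ was measured by ELISA. EC₅₀ reported with 95% CI. Three independent experiments using ≥2 donors.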
Target sequence in this assay (O00481 whole entry): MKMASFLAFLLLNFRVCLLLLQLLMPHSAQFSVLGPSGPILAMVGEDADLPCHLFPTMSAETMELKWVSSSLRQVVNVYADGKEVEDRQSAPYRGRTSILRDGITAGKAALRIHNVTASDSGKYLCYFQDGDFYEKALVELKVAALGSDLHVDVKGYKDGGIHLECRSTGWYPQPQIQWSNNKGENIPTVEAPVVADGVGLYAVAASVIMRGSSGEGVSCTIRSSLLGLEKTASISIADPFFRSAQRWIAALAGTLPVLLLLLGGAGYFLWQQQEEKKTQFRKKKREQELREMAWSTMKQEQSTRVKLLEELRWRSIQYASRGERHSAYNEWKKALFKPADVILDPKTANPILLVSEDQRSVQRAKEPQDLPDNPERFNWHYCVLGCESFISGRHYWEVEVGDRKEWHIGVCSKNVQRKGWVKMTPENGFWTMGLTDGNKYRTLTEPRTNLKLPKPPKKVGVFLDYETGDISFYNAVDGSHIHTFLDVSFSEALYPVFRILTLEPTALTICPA
For orientation: An ELISA detects its analyte on a solid surface through an enzyme-linked reagent.

Data set [3] has the same target. Briefly: Binding affinity to BTN3A1 in human PBMC assessed as stimulation of Vgamma9 Vdelta2 T cells at 100 nM incubated for 3 days and measured after 11 days post compound removal by flow cytometry relative to sodium (E)-5-hydroxy-4-methylpent-3-enylphosphonate.
Target sequence in this assay (O00481 30-513 limits assumed): as the sequence (O00481 30-513 limits assumed) above
Data set [4] in a line: Stability in 50% pooled human plasma assessed as half life at 100 uM by LC-MS method. In kind it is ADME, cell-free. The method, boiled down: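 Compound at 100 µM final in pooled human plasma diluted to 50% with PBS, pH 7.5. Analysed by positive-mode LC-MS on C18 with a water/acetonitrile gradient from 25 to 80% over 9 min. Fraction remaining came from peak integration, and half-life was calculated from it. Each point run 2–4 times.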

The target in data set [5] is T1, Butyrophilin subfamily 3 member A1. Kind of data set: Binding affinity to BTN3A1 in human PBMC assessed as stimulation of Vgamma9 Vdelta2 T cells at 100 nM incubated for 3 days and measured after 11 days post compound removal by flow cytometry relative to (E)-dimethyl 5-hydroxy-4-methylpent-3-enylphosphonate.
Target sequence in this assay (O00481 30-513 limits assumed): as above
Data set [6] is described as follows: Stability in 50% pooled human plasma assessed as compound hydrolysis at 100 uM after 2 hrs by LC-MS method relative to control. The following applies: read-out: Drug degradation. In kind it is ADME, cell-free. The method, boiled down:
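Compound at 100 µM final in pooled human plasma diluted to 50% with PBS, pH 7.5. Sampled at 2 h (also 24 h), then extracted into acetonitrile and debris spun down. Analysed by positive-mode LC-MS on C18 with a 25→80% acetonitrile gradient over 9 min. Fraction remaining from peak integration; 2–4 independent runs.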

Data set [7] can be described thus: Half life in human plasma. In kind it is ADME, cell-free. The essentials: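 Compound at 100 µM final in pooled human plasma diluted to 50% with PBS, pH 7.5. Incubated for various times, including 2 and 24 h, then extracted with acetonitrile and centrifuged. Analysed by positive-mode LC-MS on C18 with a water/acetonitrile gradient from 25 to 80% over 9 min. Fraction remaining came from peak integration, and half-life was calculated from it. Each point run 2–4 times.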

SMILES strings stand for the structures. The source made the active and inactive calls. The calls are words filed in the database; no cut-off is given here.

For orientation: IC50 means the concentration that inhibits the measured activity by half. As a reminder, the EC50 is the midpoint of the concentration-response curve. With `CCOC(=O)CNP(=O)(CC/C=C(\C)CO)Oc1ccccc1` (stereo unspecified), the outcome in data set [1] was Active. For the same compound, the IC50 in the data set on K562 was above 100000 nM. In addition, the EC50 in data set [2] turned out to be 170 nM.

As to `COC(=O)CNP(=O)(CC/C=C(\C)CO)Oc1ccccc1` (stereo unspecified), the values for the Ratio EC50 in data set [3] and in data set [5] were 2700 and 3.6, respectively. Further, the result in data set [1] was Active. Besides, the IC50 with K562 was above 100000 nM. Besides, the half-maximal effective concentration (EC50) in data set [2] amounted to 460 nM. Moreover, in data set [4], the t1/2 is above 24 h.

As for `C/C(=C\CCP(=O)(OCOC(=O)C(C)(C)C)OCOC(=O)C(C)(C)C)CO`, in data set [6], the metabolised at 2 h, 100 µM is above 95%. Further, in data set [1], the outcome was Active. Besides, the t1/2 in data set [4] was 8.4 h.

Turning to `C/C(=C\CCP(=O)(NCC(=O)OC(C)C)Oc1ccc2ccccc2c1)CO` (stereo unspecified), the results for the Ratio EC50 in data set [3] and in data set [5] were 4900 and 6.6, respectively. Moreover, the outcome in data set [1] was Active. For the same compound, the IC50 with K562 is above 100000 nM. Also, the concentration for a half-maximal effect (EC50) in data set [2] came out at 210 nM. Also, the t1/2 in data set [4] was above 24 h.

Consider `C/C(=C\CCP(=O)(NCC(=O)OC(C)C)Oc1ccccc1)CO` (stereo unspecified), for which the Ratio EC50 in data set [3] was 3600; in data set [5], 4.9. For the same compound, the result in data set [1] was Active. The concentration giving a half-maximal response (EC50) in data set [2] turned out to be 740 nM. The t1/2 in data set [4] was above 24 h.

Take `CCOC(=O)CNP(=O)(CC/C=C(\C)CO)Oc1cccc2ccccc12` (stereo unspecified): the figures for the Ratio EC50 in data set [3] and in data set [5] were 11000 and 15, respectively. In data set [1], the result was Active. The half-maximal effective concentration (EC50) in data set [2] amounted to 62 nM. Also, in data set [4], the t1/2 is above 24 h.

As to `COC(=O)CNP(=O)(CC/C=C(\C)CO)Oc1cccc2ccccc12` (stereo unspecified), the Ratio EC50 was 9100 in data set [3] and 12 in data set [5]. For the same compound, the outcome in data set [1] was Active. In the data set with K562, the IC50 amounted to 40000 nM. Also, in data set [2], the concentration for a half-maximal effect (EC50) amounted to 130 nM. Also, in data set [4], the t1/2 is above 24 h.

What is called half-life is the time in which the quantity being followed falls by half. Low values mean rapid decline, high ones slow decline. The compound `COc1ccc2cc(C(=O)OCOP(=O)(CC/C=C(\C)CO)OC)c(=O)oc2c1` (stereo unspecified) yielded a half-life in data set [7] of 6 to 8 h.

As for `Oc1ccc2ccccc2c1` [BETANAPHTHOL], in the data set with K562, the half-inhibitory concentration (IC50) was above 100000 nM.

Consider `C/C(=C\COP(=O)(O)OP(=O)(O)O)CO`, for which the outcome in data set [1] was Active.

With `Oc1ccccc1` [PHENOL], in the data set on K562, the half-maximal inhibitory concentration (IC50) was above 100000 nM.

Regarding `COC(=O)CNP(=O)(CC/C=C(\C)CO)Oc1ccc2ccccc2c1` (stereo unspecified), the Ratio EC50 in data set [3] was found to be 6900; in data set [5], 9.3. In data set [1], the outcome was Active. Further, in the data set on K562, the IC50 is above 100000 nM. Besides, the EC50 in data set [2] was found to be 120 nM. Besides, the t1/2 in data set [4] was above 24 h.

For `CCOC(=O)CNP(=O)(CC/C=C(\C)CO)Oc1ccc2ccccc2c1` (stereo unspecified), the Ratio EC50 was 7500 in data set [3] and 10 in data set [5]. Besides, the result in data set [1] was Active. The EC50 in data set [2] came to 93 nM. Also, the t1/2 in data set [4] was above 24 h.

Take `Oc1cccc2ccccc12` [1-NAPHTHOL]: the IC50 in the data set on K562 is above 100000 nM.

For `C/C(=C\CCP(=O)(NCC(=O)OC(C)C)Oc1cccc2ccccc12)CO` (stereo unspecified), the Ratio EC50 in data set [3] was determined as 12000; in data set [5], 16. Moreover, in data set [1], the result was Active. Also, the 50% inhibitory concentration (IC50) in the data set with K562 was above 100000 nM. The 50% effective concentration (EC50) in data set [2] came to 290 nM. In addition, the t1/2 in data set [4] is above 24 h.

(Values after ChEMBL document CHEMBL4196196, “Phosphonamidate Prodrugs of a Butyrophilin Ligand Display Plasma Stability and Potent Vγ9 Vδ2 T Cell Stimulation” (J Med Chem, 2018).)
